For 32 compounds, inhibition results are on record in ChEMBL document CHEMBL1649418, “Pyrimidine derivatives as potent and selective A3 adenosine receptor antagonists” (J Med Chem, 2011).

Each structure is given as a SMILES string.

What all share (type): cell-based
Experiment [1] deals with T1, Adenosine receptor A2b (Homo sapiens) (UniProt P29275).
T1 sequence (whole entry): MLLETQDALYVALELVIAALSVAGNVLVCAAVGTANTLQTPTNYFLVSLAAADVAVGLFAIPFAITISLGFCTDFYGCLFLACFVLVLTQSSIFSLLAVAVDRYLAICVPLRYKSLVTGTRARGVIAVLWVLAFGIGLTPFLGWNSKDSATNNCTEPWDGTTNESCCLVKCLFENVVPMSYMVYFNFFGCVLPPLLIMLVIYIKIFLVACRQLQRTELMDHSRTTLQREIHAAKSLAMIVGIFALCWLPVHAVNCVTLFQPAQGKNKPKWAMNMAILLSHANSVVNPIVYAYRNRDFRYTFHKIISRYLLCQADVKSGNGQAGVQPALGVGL
Description: Displacement of [3H]DPCPX from human adenosine A2B receptor expressed in HEK293 cells at 0.1 uM by liquid scintillation counting. In outline: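 HEK-293 membranes (18 μg) were incubated with [3H]DPCPX (35 nM) at 25 °C for 30 min, with six concentrations from 0.1 nM to 1 μM. Nonspecific binding was defined with 400 μM NECA. Filters were washed six times with ice-cold buffer and counted by scintillation. Ki (Cheng–Prusoff) is mean ± SEM, n=3; % displacement at 0.1 μM is n=2.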
Background: Displacement assays read how much labelled ligand stays bound in the presence of the test substance.

The target in experiment [2] is T2, Adenosine receptor A1 (Homo sapiens) (UniProt P30542).
T2 sequence (whole entry): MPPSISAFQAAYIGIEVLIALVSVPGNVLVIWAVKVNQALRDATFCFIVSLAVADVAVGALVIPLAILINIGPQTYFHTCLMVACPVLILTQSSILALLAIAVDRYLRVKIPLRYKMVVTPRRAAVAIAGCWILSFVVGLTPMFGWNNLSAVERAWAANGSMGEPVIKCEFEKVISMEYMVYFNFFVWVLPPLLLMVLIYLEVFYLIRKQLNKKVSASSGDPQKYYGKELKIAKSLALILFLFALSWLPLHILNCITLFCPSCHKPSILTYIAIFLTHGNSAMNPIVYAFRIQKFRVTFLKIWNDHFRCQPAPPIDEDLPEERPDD
Kind of experiment: Displacement of [3H]DPCPX from human adenosine A1 receptor expressed in CHO cells at 0.1 uM by liquid scintillation counting. An outline of the steps:
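Transfected CHO cell membranes (15 μg) were incubated with [3H]DPCPX at 25 °C for 60 min, with six test concentrations from 0.1 nM to 1 μM. Nonspecific binding was defined with 10 μM R-PIA. Filters were washed four times with ice-cold buffer before scintillation counting. Ki (Cheng–Prusoff) is mean ± SEM, n=3; % displacement at 0.1 μM is n=2.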

The target in experiment [3] is Adenosine receptor A2a (Homo sapiens, UniProt P29274). Description: Displacement of [3H][…] from human adenosine A2A receptor expressed in human HeLa cells at 0.1 uM by liquid scintillation counting. An outline of the steps:
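Nonspecific binding was defined with 50 μM NECA. Filters were washed four times with ice-cold buffer, then counted by scintillation. Ki (Cheng–Prusoff) is mean ± SEM, n=3; % displacement at 0.1 μM is n=2.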

In experiment [4] the target is T3, Adenosine receptor A3 (Homo sapiens) (UniProt P0DMS8).
T3 sequence (whole entry): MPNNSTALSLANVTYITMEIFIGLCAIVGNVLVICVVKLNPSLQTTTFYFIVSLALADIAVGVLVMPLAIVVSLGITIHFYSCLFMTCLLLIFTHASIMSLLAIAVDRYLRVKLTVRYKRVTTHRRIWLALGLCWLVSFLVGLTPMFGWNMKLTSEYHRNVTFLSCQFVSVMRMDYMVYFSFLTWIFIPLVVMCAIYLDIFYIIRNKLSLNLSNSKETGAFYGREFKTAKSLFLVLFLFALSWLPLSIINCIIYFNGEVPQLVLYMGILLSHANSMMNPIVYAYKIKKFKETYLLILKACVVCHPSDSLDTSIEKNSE
Description: Displacement of [3H]NECA from human adenosine A3 receptor expressed in human HeLa cells at 0.1 uM by liquid scintillation counting. In outline:
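HeLa membranes (90 μg) carrying hA3AR were incubated with [3H]NECA (30 nM) at 25 °C for 180 min, with six concentrations from 0.1 nM to 1 μM. Nonspecific binding was defined with 100 μM R-PIA. Filters were washed six times and counted by scintillation. Ki (Cheng–Prusoff) is mean ± SEM, n=3; % displacement at 0.1 μM is n=2.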

As usually defined, the inhibition is the percentage by which the read-out fell short of the control. Higher therefore signals strong suppression.

Chain of Adenosine receptor A2a (P29274 whole entry): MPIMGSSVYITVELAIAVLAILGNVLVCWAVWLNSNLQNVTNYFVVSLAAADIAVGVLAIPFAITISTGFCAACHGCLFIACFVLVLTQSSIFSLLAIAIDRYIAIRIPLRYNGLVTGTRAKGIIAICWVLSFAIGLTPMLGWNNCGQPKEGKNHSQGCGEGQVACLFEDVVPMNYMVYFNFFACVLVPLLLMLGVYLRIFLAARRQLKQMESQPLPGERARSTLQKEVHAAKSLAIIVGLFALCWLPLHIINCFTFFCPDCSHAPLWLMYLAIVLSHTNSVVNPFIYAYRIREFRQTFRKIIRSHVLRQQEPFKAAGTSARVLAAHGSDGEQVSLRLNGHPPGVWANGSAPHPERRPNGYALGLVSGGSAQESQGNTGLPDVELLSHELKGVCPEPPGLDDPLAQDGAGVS

In the case of `CCCC(=O)Nc1nc(-c2ccc(Cl)cc2)cc(-c2ccc(Cl)cc2)n1`, the inhibition in experiment [1] was 1%; in experiment [2] it was 1%; in experiment [3], 3%; in experiment [4] it was 17%.
For the compound `COc1ccc(-c2cc(-c3ccc(OC)cc3)nc(NC(C)=O)n2)cc1`, the inhibition in experiment [1] was 1%; in experiment [2], 1%; in experiment [3], 7%; in experiment [4], 20%.
With `CC(=O)Nc1nc(/C=C/c2ccccc2)cc(/C=C/c2ccccc2)n1`, the inhibition amounted to 1% in experiment [1], 1% in experiment [2], 15% in experiment [3] and 4% in experiment [4].
On to `CC(=O)Nc1nc(-c2ccc(C(F)(F)F)cc2)cc(-c2ccc(C(F)(F)F)cc2)n1`, for which the inhibition in experiment [1] was found to be 2%; in experiment [2], 2%; in experiment [3] it was 1%; in experiment [4] it was 10%.
On to `CC(=O)Nc1nc(-c2ccco2)cc(-c2ccco2)n1`, for which the inhibition was determined as 11% in experiment [1], 1% in experiment [2], 19% in experiment [3] and 9% in experiment [4].
On the same counts, the results for `COc1ccc(-c2cc(-c3ccc(OC)cc3OC)nc(NC(C)=O)n2)c(OC)c1` are 1%, 1%, 2% and 9%.
For `CCCC(=O)Nc1nc(-c2ccc(C(F)(F)F)cc2)cc(-c2ccc(C(F)(F)F)cc2)n1` the same measures were 13%, 1%, 2% and 2%.
Consider `CCC(=O)Nc1nc(-c2cccs2)cc(-c2cccs2)n1`, for which the inhibition in experiment [1] was found to be 2%; in experiment [2], 24%; in experiment [3] it was 25%; in experiment [4], 21%.
With `CCCC(=O)Nc1nc(-c2ccc(C(C)=O)cc2)cc(-c2ccc(C(C)=O)cc2)n1`, the inhibition in experiment [1] came to 2%; in experiment [2] it was 7%; in experiment [3], 14%; in experiment [4] it was 22%.
On the same counts, the results for `CCC(=O)Nc1nc(-c2ccc(OC)cc2)cc(-c2ccc(OC)cc2)n1` are 8%, 2%, 1% and 13%.
For `CSc1ccc(-c2cc(-c3ccc(SC)cc3)nc(NC(C)=O)n2)cc1` the same measures were 2%, 1%, 1% and 14%.
On to `CCC(=O)Nc1nc(-c2ccoc2)cc(-c2ccoc2)n1`, for which the inhibition in experiment [1] amounted to 11%; in experiment [2], 3%; in experiment [3] it was 2%; in experiment [4] it was 16%.
On the same counts, the results for `CCCC(=O)Nc1nc(-c2ccc(F)cc2)cc(-c2ccc(F)cc2)n1` are 2%, 18%, 5% and 27%.
In the case of `CC(=O)Nc1nc(-c2ccoc2)cc(-c2ccoc2)n1`, the inhibition in experiment [1], in experiment [2], in experiment [3] and in experiment [4] was 1% in each case.
As to `CCCC(=O)Nc1nc(/C=C/c2ccccc2)cc(/C=C/c2ccccc2)n1`, the inhibition amounted to 2% in experiment [1], 1% in experiment [2], 3% in experiment [3] and 12% in experiment [4].
As to `CC(=O)Nc1nc(-c2cccs2)cc(-c2cccs2)n1`, the inhibition in experiment [1] worked out at 3%; in experiment [2] it was 2%; in experiment [3], 5%; in experiment [4], 21%.
For `CCCC(=O)Nc1nc(-c2ccccc2OC)cc(-c2ccccc2OC)n1` the same measures were 1%, 13%, 11% and 18%.
Consider `CCC(=O)Nc1nc(-c2ccc(C(C)=O)cc2)cc(-c2ccc(C(C)=O)cc2)n1`, for which the inhibition was 1% in experiment [1], 1% in experiment [2], 12% in experiment [3] and 17% in experiment [4].
Consider `CC(=O)Nc1nc(-c2ccc(F)cc2)cc(-c2ccc(F)cc2)n1`, for which the inhibition turned out to be 1% in experiment [1], 2% in experiment [2], 2% in experiment [3] and 8% in experiment [4].
In the case of `CC(=O)Nc1nc(-c2ccccc2)cc(-c2ccccc2)n1`, the inhibition in experiment [1] amounted to 6%; in experiment [2], 17%; in experiment [3], 11%; in experiment [4] it was 13%.
Take `CCC(=O)Nc1cc(-c2ccc(C(F)(F)F)cc2)nc(-c2ccc(C(F)(F)F)cc2)n1`: the inhibition came to 8% in experiment [1], 3% in experiment [2], 17% in experiment [3] and 12% in experiment [4].
On the same counts, the results for `CCC(=O)Nc1nc(-c2ccc(C(F)(F)F)cc2)cc(-c2ccc(C(F)(F)F)cc2)n1` are 9%, 2%, 12% and 2%.
On the same counts, the results for `CCCC(=O)Nc1nc(-c2ccco2)cc(-c2ccco2)n1` are 15%, 17%, 23% and 1%.
On the same counts, the results for `CCCC(=O)Nc1cc(-c2ccc(SC)cc2)nc(-c2ccc(SC)cc2)n1` are 1%, 3%, 2% and 12%.
For `CC(=O)Nc1nc(-c2ccc(Cl)cc2)cc(-c2ccc(Cl)cc2)n1`, the inhibition amounted to 1% in experiment [1], 2% in experiment [2], 2% in experiment [3] and 1% in experiment [4].
With `CCCC(=O)Nc1nc(-c2ccc(OC)cc2OC)cc(-c2ccc(OC)cc2OC)n1`, the inhibition in experiment [1] came to 15%; in experiment [2] it was 14%; in experiment [3], 16%; in experiment [4] it was 1%.
For `COc1ccccc1-c1cc(-c2ccccc2OC)nc(NC(C)=O)n1` the same measures were 1%, 4%, 10% and 2%.
As for `CCC(=O)Nc1nc(-c2ccc(F)cc2)cc(-c2ccc(F)cc2)n1`, the inhibition was determined as 1% in experiment [1], 14% in experiment [2], 3% in experiment [3] and 22% in experiment [4].
Turning to `CCCC(=O)Nc1nc(-c2ccc(OC)cc2)cc(-c2ccc(OC)cc2)n1`, the inhibition stood at 9% in experiment [1], 2% in experiment [2], 24% in experiment [3] and 15% in experiment [4].
As for `CCC(=O)Nc1nc(-c2ccccc2OC)cc(-c2ccccc2OC)n1`, the inhibition in experiment [1] is 2%; in experiment [2], 21%; in experiment [3], 13%; in experiment [4] it was 22%.
For `CC(=O)Nc1nc(-c2ccc(C(C)=O)cc2)cc(-c2ccc(C(C)=O)cc2)n1` the same measures were 14%, 7%, 8% and 2%.
For `CC(=O)Nc1nc(-c2ccccc2F)cc(-c2ccccc2F)n1` the same measures were 10%, 8%, 12% and 15%.
